Source: PubChem BioAssay
ERp5 block – blocks human ERp5 reductase activity on insulin. ERp5 insulin aggregation, absorbance 650 nm, 90 min. AID 651711. hit rate 0.05% among 350,000. inhibition, % at 9.99 µM. Q15084;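 active = mean replicate inhibition above about 25%, with every replicate also reaching it, limit read from the data, passing the limit was not always enough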
Cneo AK release – Cryptococcus neoformans lysis via adenylate kinase release; C. neoformans lysis, adenylate kinase release luminescence, 4 h; normalised: neutral wells 0, clomiphene wells 100; lysis activity, % at 15 µM; hit rate 0.2% among 360,000; AID 651654;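 active = mean lysis activity across replicates of at least 80%, whatever share of replicates individually reach that level; inactive = mean lysis activity below 80%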
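Material: C. neoformans cells; Schedule: 4 h static compound exposure, 37 °C, read 1 h post-reagent; Measured by: adenylate kinase release luminescence; Read-out: signal increase indicating cell lysis; Controls: Clomiphene as positive lysis control.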
PglD DTNB – PglD (C. jejuni) enzyme inhibition. purified PglD enzyme, DTNB colorimetric CoA detection. inhibition, % at 12.5 µM. hit rate 0.098% among 360,000; in the data active = inhibition above about 16%, passing the limit was not always enough
miR-122 sensor – inhibitors of miR-122 in Huh7 cells | Huh7 miR-122 Renilla luciferase sensor, 48 h; neutral wells = 0, positive control = 100 | activation (reporter increase), % at 12.5 µM | hit rate 0.3% among 340,000 | AID 602342;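 active = mean replicate activation score at least 90 and every replicate individually at or above 90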;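 note: higher luciferase means less miR-122 activity so hits act as miR-122 inhibitors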
PvdQ acylase – P. aeruginosa PvdQ acylase inhibition | hit rate 0.063% among 340,000 | purified PvdQ acylase, fluorescence plate reader | inhibition, % at 10 µM; in the data active = inhibition above about 30%, passing the limit was not always enough;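 note: 0% = vehicle neutral wells and 100% = reference inhibitor wells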
PDI inh – inhibitors of human protein disulfide isomerase; P07237; PDI insulin aggregation turbidity, A650, 90 min; inhibition, % at 10 µM; hit rate 0.052% among 350,000; AID 588391;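 active = mean inhibition across replicates of 30% or more, whatever share of single replicates reach that level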
Target sequence (P07237 whole entry, looked up): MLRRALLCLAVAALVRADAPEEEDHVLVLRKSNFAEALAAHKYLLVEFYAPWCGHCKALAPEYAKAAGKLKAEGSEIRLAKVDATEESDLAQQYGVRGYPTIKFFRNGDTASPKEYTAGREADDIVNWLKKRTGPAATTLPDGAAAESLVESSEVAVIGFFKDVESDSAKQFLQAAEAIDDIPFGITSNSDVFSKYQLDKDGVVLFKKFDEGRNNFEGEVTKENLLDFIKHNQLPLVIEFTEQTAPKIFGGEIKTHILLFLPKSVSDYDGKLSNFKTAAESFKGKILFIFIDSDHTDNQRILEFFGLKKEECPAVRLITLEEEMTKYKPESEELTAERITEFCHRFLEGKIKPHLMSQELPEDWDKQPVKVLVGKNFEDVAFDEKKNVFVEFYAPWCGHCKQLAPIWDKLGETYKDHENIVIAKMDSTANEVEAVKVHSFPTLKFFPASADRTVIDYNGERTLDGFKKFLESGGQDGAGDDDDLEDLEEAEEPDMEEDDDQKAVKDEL
Active calls of the source: *; nt = no result shown; [ ] = dose if it differs, or a comment. In the library only some 0.58% were active in any assay of this set; here they are far more common.

SMILES	ERp5 block	Cneo AK release	PglD DTNB	miR-122 sensor	PvdQ acylase	PDI inh
CCOC(=O)c1ccc(N2Cc3ccccc3C2=N)cc1	nt	3.1	-2.3	-0.1	57.7*	-1.2
N#C[C@@H]1[C@@H](c2ccccc2-c2cccc(F)c2)[C@H](CO)N1C(=O)NC1CCCC1	-7.5	nt	nt	nt	nt	nt
Cc1noc(C)c1NC(=O)N(C)C[C@H]1Oc2c(NS(=O)(=O)c3cn(C)cn3)cccc2C(=O)N([C@H](C)CO)C[C@H]1C	-8.7	-4.4	12.8	-21.9[16.7 µM]	nt	nt
Cc1ccc(S(=O)(=O)N[C@H]2C=C[C@@H](CC(=O)N3CCC(Cc4ccccc4)CC3)O[C@H]2CO)cc1	2.2	84.9*	1.2	-2.0[16.7 µM]	nt	nt
C[C@H](CO)N1C[C@H](C)[C@@H](CN(C)S(=O)(=O)c2cn(C)cn2)Oc2ccc(NS(=O)(=O)c3ccc(F)cc3)cc2C1=O	-6.2	nt	nt	nt	nt	nt
Cc1ccc(-c2nnc(Nc3ccc(O)cc3)c3ccccc23)cc1S(=O)(=O)NCCO	2.8	-1.5	-1.6	48.8	-11.5	-1.3
Cc1noc(C)c1NC(=O)N(C)C[C@@H]1Oc2ccc(NS(=O)(=O)c3cn(C)cn3)cc2CC(=O)N([C@@H](C)CO)C[C@H]1C	-1.0	2.0	4.1	-5.5[16.7 µM]	nt	nt
Cc1ccc(C)c(NS(=O)(=O)c2cc(C(=O)NCc3ccco3)ccc2C)c1	nt	-7.8	-4.3	200.0*	-14.6	2.8
CCn1c(=O)cc(SCC(=O)N2CCOCC2)c2ccccc21	nt	-1.3	-2.7	-1.5	-12.5	-9.2
COc1ccccc1S(=O)(=O)N1C[C@H](O)COC[C@H]2O[C@@H](CC(=O)O)CC[C@@H]21	35.9*	0.0	-0.2	2.8[16.7 µM]	nt	nt
COc1ccccc1NS(=O)(=O)c1cc(C(=O)NCc2ccco2)ccc1C	nt	1.9	-1.5	109.9*	-10.3	1.2
CN(C)S(=O)(=O)c1ccc(NS(=O)(=O)/C=C/c2ccccc2)cc1	nt	-5.1	2.5	165.1*	-9.9	1.3
COc1ccc(NC(=O)C2CCC2)cc1S(=O)(=O)Nc1cc(C)ccc1Br	1.8	-0.4	-1.6	170.2*	-12.8	12.5
C[C@@H]1CN([C@@H](C)CO)C(=O)c2cc(NC(=O)Nc3cccc4ccccc34)ccc2O[C@@H]1CN(C)Cc1ccc(C(=O)O)cc1	4.6	0.5	-7.5	-1.8[16.7 µM]	nt	nt
Cc1ccc(S(=O)(=O)Nc2ccc3c(c2)C(=O)N([C@@H](C)CO)C[C@H](C)[C@@H](CN(C)C)OCCCC[C@H](C)O3)cc1	2.5	4.6	5.4	-1.8[16.7 µM]	nt	nt
CO[C@H]1CN(C)C(=O)c2cc(NC(=O)c3cccc(F)c3)ccc2OC[C@H](C)N(CC2CC2)C[C@H]1C	-7.7	1.1	3.3	nt	nt	nt
CCNC(=O)C[C@@H]1C=C[C@@H](NC(=O)C2CC2)[C@H](CO)O1	1.8	-0.8	-0.5	nt	nt	nt
Oc1ccc(/C=C/c2nc(-c3ccccc3O)n(-c3ccccc3)n2)cc1	nt	-2.3	0.3	28.4	-5.8	48.2*
COc1ccc2c3c(n(C)c2c1)[C@@H](CO)N(Cc1ccccc1)CC31CN(C)C1	4.6	nt	nt	nt	nt	nt
COc1ccc(-c2ccc3c(c2)[C@@H]2[C@@H](CCN2C(=O)NC2CCCC2)[C@H](CO)N3C)cc1	2.6	nt	nt	nt	nt	nt
COc1ccc(Oc2nc(Oc3ccc(OC)cc3)nc(Oc3ccc(OC)cc3)n2)cc1	nt	1.2	-1.6	0.0	-1.2	2.9
O=[N+]([O-])c1ccc(N/N=C/c2c[nH]c3ccccc23)c(S(=O)(=O)Nc2ccc(Cl)cc2)c1	nt	-1.2	-8.1	162.0*	-2.1	-1.8
CCCNC(=O)C[C@@H]1CC[C@H]2[C@H](COc3ccc(NC(=O)Cc4cccs4)cc3C(=O)N2C)O1	nt	-1.0	-0.7	206.7*[16.7 µM]	nt	nt
Cc1cc(C(=O)N2CCc3ccccc32)n(-c2ccccc2)n1	0.9	-0.2	0.1	115.3*	14.0	0.0
C[C@@H]1CN([C@@H](C)CO)C(=O)c2cccc(NC(=O)c3ccncc3)c2O[C@H]1CN(C)C(=O)Nc1ccccc1	-3.9	108.6*	0.6	0.0[16.7 µM]	nt	nt
Cc1ccc(C)c(S(=O)(=O)Nc2cc3c4c(c2)CC(=O)N4CCC3)c1	-5.7	-1.1	-3.8	163.4*	0.5	-4.3
